Laboratory results as given in ChEMBL document CHEMBL1125908, “Substituted dihydrobenzopyran and dihydrobenzofuran thiazolidine-2,4-diones as hypoglycemic agents” (1991).

Assays:
3T3-L1 [1] = test: In vitro fold stimulation of glucose transporter protein in 3T3-L1 adipocytes at a concentration of 10 uM; format: functional, Mus musculus
How it was run: (§1)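 Differentiated 3T3-L1 adipocytes (days 7–11 after start of differentiation) exposed to compound in DMEM + 10% FBS, 0.1% DMSO final, medium renewed with fresh drug after 24 h, total 48 h. Triton X-100/EDTA/DTT extracts dot-blotted, probed with affinity-purified rabbit anti-GLUT1 (0.5 μg/mL) then 125I goat anti-rabbit IgG, gamma-counted; transporter quantified against basal-extract standard curve, fold over DMSO control.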

[2] = In vitro stimulation of 2-Deoxyglucose uptake in L6 myocytes from rat skeletal myoblasts at a concentration of 3 uM; format: functional
How it was run: (§2)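 Rat L6 myoblasts grown 14 days in MEMalpha + 2% FBS to fuse into myocytes, then serum-depleted 5 h. Uptake of 0.1 mM [1-14C]2-deoxyglucose in Dulbecco's PBS (+Ca, Mg) for 10 min at room temperature, stopped by ice-cold saline washes. Cells dissolved in 0.1 M NaOH and scintillation counted. Reported relative to 1 µM insulin set at 1.0.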

Mus musculus [3] = test: Compound was evaluated for in vivo for % glucose normalization in mice at a concentration of 10 mg/kg.; format: functional
How it was run: (§3)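 Six- to eight-week-old C57BL/6J-ob/ob mice, acclimated 1 week, bled retroorbitally before treatment. Oral gavage once daily for four days in 0.25% (w/v) methylcellulose in water, unadjusted pH. Bled again 24 h after the fourth dose. Plasma glucose read by hexokinase UV method. Expressed as % normalization: vehicle = 0%, ciglitazone 50 mg/kg = 100%.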

Mus musculus [4] = test: In vivo percent glucose normalization in mice at a concentration of 25 mg/kg; format: functional; how it was run: as §3
[5] = In vitro stimulation of 2-Deoxyglucose uptake in L6 myocytes from rat skeletal myoblasts at a concentration of 10 uM; format: functional; how it was run: as §2
3T3-L1 [6] = test: In vitro fold stimulation of glucose transporter protein in 3T3-L1 adipocytes at a concentration of 30 uM; format: functional, Mus musculus; how it was run: as §1
[7] = In vitro stimulation of 2-Deoxyglucose uptake in L6 myocytes from rat skeletal myoblasts at a concentration of 30 uM; format: functional; how it was run: as §2
Mus musculus [8] = test: Compound was evaluated for in vivo for % glucose normalization in mice at a concentration of 5 mg/kg.; format: functional; how it was run: as §3
Mus musculus [9] = test: Compound was evaluated for in vivo for % glucose normalization in mice at a concentration of 2.5 mg/kg.; format: functional; how it was run: as §3

Structure (SMILES) | GT fold stimulation (3T3-L1 [1]) | 2-DG uptake stimulation [2] | Glucose normalisation (Mus musculus [3]) | Glucose normalisation (Mus musculus [4]) | 2-DG uptake stimulation [5] | GT fold stimulation (3T3-L1 [6]) | 2-DG uptake stimulation [7] | Glucose normalisation (Mus musculus [8]) | Glucose normalisation (Mus musculus [9])
O=C1NC(=O)C(Cc2ccc3c(c2)CC2(CCCCC2)CO3)S1 (centres undefined) | 0.8 | 1.15 | 6% | 68% | 1.27 | 1.23 | 1.38 | – | –
O=C1NC(=O)C(Cc2ccc3c(c2)CC(c2ccccc2)O3)S1 (centres undefined) | 1.14 | 0.76 | 6% | 85% | 0.99 | 1.42 | 1.3 | – | –
O=C1NC(=O)C(Cc2ccc3c(c2)CCC(Cc2ccccc2)(Cc2ccccc2)O3)S1 (centres undefined) | 1.03 | 0.73 | – | 12% | 0.86 | 1.23 | 0.44 | – | –
O=C1NC(=O)C(Cc2ccc3c(c2)CC(C2CCCCC2)O3)S1 (centres undefined) | 1.25 | 1.1 | – | 23% | 1.85 | 1.42 | 1.66 | – | –
CC1(COc2ccc(CC3SC(=O)NC3=O)cc2)CCCCC1 (centres undefined) [CIGLITAZONE] | 1.49 | 0.82 | 52% | 84% | 1.02 | 1.51 | 0.68 | – | –
O=C1NC(=O)C(Cc2ccc3c(c2)CCC2(CCCCC2)O3)S1 (centres undefined) | 0.97 | 0.97 | – | 35% | 1.52 | 1.2 | 1.22 | – | –
O=C1NC(=O)C(Cc2ccc3c(c2)CCC(C2CCCCC2)O3)S1 (centres undefined) | 1.03 | 1.28 | 75% | 69% | 2.08 | 1.23 | 2.23 | 65% | 5%
COc1ccc(CC2CCc3cc(CC4SC(=O)NC4=O)ccc3O2)cc1 (centres undefined) | 1.08 | 0.92 | 68% | 85% | 1.15 | 1.21 | 0.69 | 10% | –
CC1(C2Cc3cc(CC4SC(=O)NC4=O)ccc3O2)CCCCC1 (centres undefined) | 1.11 | 0.8 | 33% | 80% | 0.93 | 1.22 | 1.67 | – | –
O=C1NC(=O)C(Cc2ccc3c(c2)CC[C@H](Cc2ccccc2)O3)S1 (some centres undefined) [ENGLITAZONE] | 1.13 | 0.77 | 90% | 88% | 0.91 | 1.24 | 1.27 | 73% | 31%
O=C1NC(=O)C(Cc2ccc3c(c2)CC(CC2CCCCC2)O3)S1 (centres undefined) | 1.14 | 0.88 | – | 19% | 1.39 | 1.41 | 1.71 | – | –
O=C1NC(=O)C(Cc2ccc3c(c2)CCC(Cc2ccccc2)O3)S1 (centres undefined) | 1.14 | 0.91 | 70% | 91% | 1.29 | 1.48 | 1.14 | 48% | 29%
O=C1NC(=O)C(Cc2ccc3c(c2)CCC(Cc2ccc(O)cc2)O3)S1 (centres undefined) | 1.25 | 1.04 | 55% | 100% | 1.24 | 1.34 | 1.03 | – | –
O=C1NC(=O)C(Cc2ccc3c(c2)CCC2(CCCC2)O3)S1 (centres undefined) | 0.95 | 0.79 | 64% | 52% | 1.06 | 1.1 | 1.18 | 50% | 0%
O=C1NC(=O)C(Cc2ccc3c(c2)C(Cc2ccccc2)CO3)S1 (centres undefined) | 1.09 | 0.85 | – | 0% | 1.25 | 1.31 | 1.4 | – | –
O=C1NC(=O)C(Cc2ccc3c(c2)CCC(Cc2ccccn2)O3)S1 (centres undefined) | 1.48 | 0.76 | 49% | 74% | 0.96 | 1.42 | 0.96 | – | –
O=C1NC(=O)C(Cc2ccc3c(c2)CC[C@@H](Cc2ccccc2)O3)S1 (some centres undefined) | 1.13 | 0.77 | 47% | 73% | 0.9 | 1.17 | 1.23 | 41% | –
O=C1NC(=O)C(Cc2ccc3c(c2)CCC2(CCCCCC2)O3)S1 (centres undefined) | 0.94 | 1.32 | – | 0% | 0.99 | 1.12 | 0.43 | – | –
CCC1(CC)CCc2cc(CC3SC(=O)NC3=O)ccc2O1 (centres undefined) | 1.08 | 1.01 | – | 24% | 1.33 | 1.21 | 1.38 | – | –
O=C1NC(=O)C(Cc2ccc3c(c2)CCC(c2ccccc2)O3)S1 (centres undefined) | 1.05 | 0.78 | 0% | 70% | 0.95 | 1.37 | 1.15 | – | –
O=C1NC(=O)C(Cc2ccc3c(c2)CCC(CC2CCCCC2)O3)S1 (centres undefined) | 1.02 | 1.14 | – | 7% | 1.55 | 1.28 | 0.68 | – | –
O=C1NC(=O)C(Cc2ccc3c(c2)CCC(Cc2ccc(OCc4ccccc4)cc2)O3)S1 (centres undefined) | 1.48 | 1.42 | 100% | 95% | 1.53 | 1.59 | 1.34 | 73% | 19%
O=C1NC(=O)C(Cc2ccc3c(c2)C(c2ccccc2)CO3)S1 (centres undefined) | 1.13 | 1.05 | – | 32% | 1.24 | 1.19 | 1.42 | – | –
O=C1NC(=O)C(Cc2ccc3c(c2)CC(Cc2ccccc2)O3)S1 (centres undefined) | 1.34 | 0.91 | 95% | 100% | 1.11 | 1.51 | 1.51 | 65% | 0%
O=C1NC(=O)C(Cc2ccc3c(c2)CC2(CCCCC2)O3)S1 (centres undefined) | 1.15 | 0.85 | – | 56% | 1.28 | 1.36 | 1.62 | – | –
